In brackets after ≈: the same amount, converted by molar mass. Activity calls are given as the source filed them. The calls are words filed in the database; no cut-off is given here.
Assays:
[1] = tested on: Mycobacterium tuberculosis; assay: Antimicrobial activity against Mycobacterium tuberculosis H37Rv after 30 days by agar microdilution method; format: functional
Summary of the method: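 Twofold dilutions of compound in DMSO incorporated into Middlebrook 7H10 medium with OADC supplement in slanted tubes, preincubated 37 °C for 24 h, then streaked with H37Rv harvested from L-J medium into 0.85% saline with 0.05% Tween-80 (5 × 10^5 bacilli per tube). Incubated at 37 °C; MIC = lowest concentration giving complete inhibition of colonies versus drug-free control.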

Plasmodium falciparum [2] = assay: Antimalarial activity against Plasmodium falciparum 3D7 assessed as radiolabeled hypoxanthine uptake after 48 hrs by scintillation counting; format: functional, organism-based; conditions: 3D7, 48 h
Summary of the method: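 Chloroquine-sensitive P. falciparum 3D7 asynchronous culture at 0.5% parasitaemia and 1.5% hematocrit, exposed to compounds for 24 h at 37 °C in CO2. Radiolabelled hypoxanthine (0.5 µCi/well) then added and incubation continued 48 h. Cells harvested onto filter paper, and radioactivity counted by scintillation β-counter. IC50 derived from hypoxanthine uptake.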

[3] = Selectivity index, ratio of CC50 for african green monkey (Cercopithecus aethiops) Vero cells to IC50 for Plasmodium falciparum 3D7; format: functional
Summary of the method: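 Ratio of Vero CC50 (resazurin fluorescence after 72 h exposure) to P. falciparum 3D7 IC50 (radiolabelled hypoxanthine uptake; 24 h compound exposure, then 48 h with label).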

Mycolicibacterium aurum [4] = assay: Inhibition of type II fatty acid biosynthesis pathway in Mycobacterium aurum assessed as growth inhibition by cfu analysis; format: functional
Summary of the method: (§1)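 M. aurum (recombinant reporter strains) grown in Sauton's medium with 0.05% Tween-80 and kanamycin to 0.6 OD600, diluted to 0.05 OD. 1 × 10^5 cells inoculated into 5 ml medium with varying compound concentrations, grown 12 h at 37 °C with shaking. Viable cells counted by 10-fold serial dilution plating on nutrient agar-Tween-kanamycin. % inhibition calculated with untreated colony count taken as 100%.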

Mycolicibacterium aurum [5] = assay: Inhibition of type II fatty acid biosynthesis pathway in Mycobacterium aurum assessed as growth inhibition by lacZ reporter assay; format: functional; summary of the method: as §1
Mycolicibacterium aurum [6] = assay: Inhibition of type II fatty acid biosynthesis pathway in Mycobacterium aurum at 50 uM after 12 hrs by lacZ reporter assay relative to untreated control; format: functional
Summary of the method: (§2)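 Recombinant M. aurum lacZ reporter strains (kasA promoter or hsp60 promoter) grown in Sauton's medium with kanamycin at 37 °C to 0.5 OD600, diluted to 0.04–0.05 OD, equilibrated 2 h, then treated 12 h at 37 °C (10, 25, 50, 75 µM). Cells sonicated in PBS pH 7.2 and protein normalized by Bradford. β-gal measured with ONPG (4 mg/ml), 30 min at 37 °C, stopped with Na2CO3, OD 410 nm. Triplicates, relative to untreated control.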

Mycolicibacterium aurum [7] = assay: Inhibition of type II fatty acid biosynthesis pathway in Mycobacterium aurum assessed as beta-galactosidase activity at 50 to 100 uM after 12 hrs by lacZ reporter assay relative to untreated control; format: functional, organism-based
Mycolicibacterium aurum [8] = assay: Inhibition of type II fatty acid biosynthesis pathway in Mycobacterium aurum at 25 uM after 12 hrs by lacZ reporter assay relative to untreated control; format: functional; summary of the method: as §2
Mycolicibacterium aurum [9] = assay: Inhibition of type II fatty acid biosynthesis pathway in recombinant Mycobacterium aurum carrying hsp60 promoter assessed as beta-galactosidase activity at 50 to 100 uM after 12 hrs by lacZ reporter assay relative to untreated control; format: functional, organism-based
Plasmodium falciparum [10] = assay: Antimalarial activity against Plasmodium falciparum 3D7 assessed as maturation of schizonts after 24 to 32 hrs by microdilution method; format: functional
Summary of the method: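 P. falciparum 3D7 (chloroquine sensitive); twofold serial dilutions in complete RPMI 1640 from 10 mg/ml DMSO stocks, parasitized RBCs added (final hematocrit 3–4%, 1.0–2.0% parasitaemia, >95% rings). Incubated 24–32 h at 37 °C with 5% CO2. Thin smears stained with 15% Giemsa; schizont maturation scored against controls to give MIC.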

[11] = Cytotoxicity against african green monkey Vero cells after 72 hrs; format: cell-based; conditions: chlorocebus sabaeus
Summary of the method: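 Vero (C1008 monkey kidney) cells grown in MEM + 15% FBS, 5% CO2, 37 °C. Trypsinized cells at 1 × 10^5 cells/ml seeded and allowed to adhere overnight, then exposed to serial compound dilutions for 72 h. Resazurin added and fluorescence read after 4 h.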

Compound: CN(C)CCCNc1ccc(C(=O)C2CC2c2ccc(Cl)cc2)cc1 (stereo unspecified)
- MIC [1]: 6.25 µg/mL (≈ 17.5 µM)
- IC50 (Plasmodium falciparum [2]): 2.86 µg/mL (≈ 8.01 µM)
- Ratio CC50/IC50 [3]: 5.53
- inhibition (INH) (Mycolicibacterium aurum [4]): >=85%
- inhibition (INH) (Mycolicibacterium aurum [5]): >=85%
- inhibition at 50 µM (Mycolicibacterium aurum [6]): 57.4%
- inhibition (Mycolicibacterium aurum [7]): Active
- inhibition at 25 µM (Mycolicibacterium aurum [8]): 46.3%
- inhibition (Mycolicibacterium aurum [9]): inactive
- MIC (Plasmodium falciparum [10]): 50 µg/mL (≈ 140 µM)
- CC50 at 72 h [11]: 15.8 µg/mL (≈ 44.4 µM)
